pIC50: −log10 of the molar value.

Among the data in ChEMBL document CHEMBL1135584, “2-Amino-6-arylthio-9-[2-(phosphonomethoxy)ethyl]purine bis(2,2,2-trifluoroethyl) esters as novel HBV-specific antiviral reagents” (J Med Chem, 2002) are CC50 and IC50 values, retold here.

Test [1] in a line: Cytotoxic concentration of compound required for 50% extinction of HuH-6 cells. The format is functional. The conditions noted are these: Homo sapiens. In outline:
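HuH-6 cells (parent of HB611) seeded at 1 × 10⁵ cells/mL, cultured 3 days at 37 °C, 5% CO₂ in DMEM with 10% FBS plus compound; MTS added, further 2 h at 37 °C; viability by absorbance at 490 nm; CC50 determined.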

Another test concerns Hepatitis B virus. Description: Concentration required to inhibit 50% of cytoplasmic HBV-DNA synthesis.
Another test deals with Human alphaherpesvirus 1. As to the kind of experiment: Anti-HSV-1 activity of the compound. The format is functional, organism-based.

As for `CCCCOc1ccc(Sc2nc(N)nc3c2ncn3CCOCP(=O)(OCC(F)(F)F)OCC(F)(F)F)cc1`, in test [1], the CC50 (usually the concentration giving 50% cytotoxicity) is 260 µM. In addition, the pIC50 (in general, the negative decadic logarithm of the IC50, by convention in mol/L) in the test on Hepatitis B virus is below 6.00.
The like results for `Nc1ncnc2c1ncn2CCOCP(=O)(O)O` [ADEFOVIR] were, in that order, above 1000 µM and 6.70.
In test [1], `CC(C)Oc1ccc(Sc2nc(N)nc3c2ncn3CCOCP(=O)(OCC(F)(F)F)OCC(F)(F)F)cc1` yielded a CC50 of 350 µM. The pIC50 with Hepatitis B virus was 6.54.
The like results for `Cc1cccc(Sc2nc(N)nc3c2ncn3CCOCP(=O)(OCC(F)(F)F)OCC(F)(F)F)c1` were, in that order, 150 µM and 7.05.
The like results for `CCCOc1ccc(Sc2nc(N)nc3c2ncn3CCOCP(=O)(OCC(F)(F)F)OCC(F)(F)F)cc1` were, in that order, 250 µM and 6.06.
The like results for `Nc1nc(Sc2ccc3ccccc3c2)c2ncn(CCOCP(=O)(OCC(F)(F)F)OCC(F)(F)F)c2n1` were, in that order, 198 µM and 7.05.
`COc1ccc(Sc2nc(N)nc3c2ncn3CCOCP(=O)(OCC(F)(F)F)OCC(F)(F)F)cc1` [ALAMIFOVIR] had a CC50 in test [1] above 1000 µM. The compound also gave a pIC50 in the test with Hepatitis B virus of 7.52.
Compound `Cc1ccccc1Sc1nc(N)nc2c1ncn2CCOCP(=O)(OCC(F)(F)F)OCC(F)(F)F` had a CC50 in test [1] of 340 µM. Moreover, the pIC50 with Hepatitis B virus was 7.10.
The like results for `Nc1nc(Sc2ccc(OC(F)(F)F)cc2)c2ncn(CCOCP(=O)(OCC(F)(F)F)OCC(F)(F)F)c2n1` were, in that order, 820 µM and 7.22.
The matching figures for `Nc1ccn([C@@H]2CS[C@H](CO)O2)c(=O)n1` [LAMIVUDINE]: above 1000 µM and 5.66.
Consider `Nc1nc(Sc2ccccc2)c2ncn(CCOCP(=O)(OCC(F)(F)F)OCC(F)(F)F)c2n1`, for which the CC50 in test [1] was above 1000 µM. Besides, the pIC50 in the test on Hepatitis B virus is 7.30; in the test on Human alphaherpesvirus 1, 4.60.
As to `CC(C)c1ccc(Sc2nc(N)nc3c2ncn3CCOCP(=O)(OCC(F)(F)F)OCC(F)(F)F)cc1`, half-maximal cytotoxicity in test [1] (CC50) was put at 170 µM. Besides, the pIC50 with Hepatitis B virus is 6.01.
The like results for `Nc1nc(Sc2ccc([N+](=O)[O-])cc2)c2ncn(CCOCP(=O)(OCC(F)(F)F)OCC(F)(F)F)c2n1` were, in that order, 380 µM and 6.28.
The matching figures for `Nc1nc(Sc2ccc(Cl)cc2)c2ncn(CCOCP(=O)(OCC(F)(F)F)OCC(F)(F)F)c2n1`: 62 µM and 6.92.
The like results for `CCOc1ccc(Sc2nc(N)nc3c2ncn3CCOCP(=O)(OCC(F)(F)F)OCC(F)(F)F)cc1` were, in that order, above 1000 µM and 6.19.
In the case of `COc1cccc(Sc2nc(N)nc3c2ncn3CCOCP(=O)(OCC(F)(F)F)OCC(F)(F)F)c1`, the CC50 in test [1] was above 1000 µM. This compound also showed a pIC50 with Hepatitis B virus of 7.40.
The like results for `Cc1ccc(Sc2nc(N)nc3c2ncn3CCOCP(=O)(OCC(F)(F)F)OCC(F)(F)F)cc1` were, in that order, 110 µM and 7.22.
In turn, `CCc1ccc(Sc2nc(N)nc3c2ncn3CCOCP(=O)(OCC(F)(F)F)OCC(F)(F)F)cc1` returned a CC50 in test [1] of 170 µM. Besides, the pIC50 in the test with Hepatitis B virus is 6.40.
For `COc1ccc(Sc2nc(N)nc3c2ncn3CCOCP(=O)(O)OCC(F)(F)F)cc1`, the pIC50 with Hepatitis B virus is 7.15.
Take `CC(C)COc1ccc(Sc2nc(N)nc3c2ncn3CCOCP(=O)(OCC(F)(F)F)OCC(F)(F)F)cc1`: the CC50 in test [1] came out at 100 µM. In the test with Hepatitis B virus, the pIC50 was 6.08.
The matching figures for `COc1ccccc1Sc1nc(N)nc2c1ncn2CCOCP(=O)(OCC(F)(F)F)OCC(F)(F)F`: above 1000 µM and 7.10.
